{"data": "Results gathered from unrelated publications"}
{"SMILES": "O=C(O)c1cnn(-c2ccccc2)c1OCCCc1c[nH]c2ccccc12", "cell line": "HFF", "test": "cell growth or viability", "setting": "200 µM, 96 h", "measurement": "inhibition", "result": "< 50%"}
{"SMILES": "COC(=O)[C@H]1O[C@@H](O[C@H]2CC[C@]3(C)[C@H]4CC=C5[C@@H]6CC(C)(C)CC[C@]6(C(=O)O[C@@H]6O[C@H](CO)[C@@H](O)[C@H](O)[C@H]6O)CC[C@@]5(C)[C@]4(C)CC[C@H]3C2(C)C)[C@H](O)[C@@H](O)[C@@H]1O[C@@H]1O[C@@H](CO)[C@H](O)[C@H]1O", "cell line": "human Neutrophil", "test": "elastase release, inhibitor", "measurement": "IC50", "result": "> 30 µM"}
{"SMILES": "COc1cc2[nH]c(C)c(-c3ccc(N(C)C)cc3)c(=O)c2cc1Cl", "cell line": "J774", "test": "cell growth or viability", "measurement": "EC50", "result": "> 29.2 µM"}
{"SMILES": "Cl.O[C@]12C=C(c3nccc4c3[nH]c3ccccc34)[C@@H]3CCN(CCCC/C=C\\CC1)C[C@@]31C[C@@H]3/C=C\\CCCCN3[C@H]12", "cell line": "KB", "test": "cell growth or viability, neutral red", "setting": "48 h", "measurement": "IC50", "result": "0.38 µg/mL"}
{"SMILES": "Cc1c2ccncc2c(C)c2c1[nH]c1ccccc12", "cell line": "KB", "test": "cell growth or viability, MTT", "setting": "72 h", "measurement": "IC50", "result": "0.22 µg/mL"}
{"SMILES": "N.N.[Cl][Pt][Cl]", "cell line": "Hs 683", "test": "cell growth or viability, MTT", "measurement": "IC50", "result": "1.12 µM"}
{"SMILES": "CCCCOC(=O)[C@H]1O[C@@H](O[C@H]2CC[C@]3(C)[C@H]4CC=C5[C@@H]6CC(C)(C)CC[C@]6(C(=O)O[C@@H]6O[C@H](CO)[C@@H](O)[C@H](O)[C@H]6O)CC[C@@]5(C)[C@]4(C)CC[C@H]3C2(C)C)[C@H](O[C@@H]2OC[C@@H](O)[C@H](O)[C@H]2O)[C@@H](O)[C@@H]1O", "cell line": "human Neutrophil", "test": "elastase release, inhibitor", "measurement": "IC50", "result": "> 30 µM"}
{"SMILES": "CC1=CC(=O)c2c(O)cccc2C1=O", "cell line": "NCI-H226", "test": "cell growth or viability, SRB", "measurement": "IC50", "result": "3.03 µM"}
{"SMILES": "COc1cccc2c1C(=O)c1c(O)c3c(c(O)c1C2=O)C[C@@](O)(C(=O)CO)C[C@@H]3O[C@H]1C[C@H](N)[C@H](O)[C@H](C)O1", "cell line": "KB", "test": "cell growth or viability", "setting": "48 h", "measurement": "IC50", "result": "1.4 µg/mL"}
{"SMILES": "COc1ccc2[nH]cc(CCNc3nccc(Nc4cccc5c4ccn5C)n3)c2c1", "cell line": "U-937", "test": "cell growth or viability, fluorescence", "setting": "72 h", "measurement": "IC50", "result": "0.008 µM"}
